# Experimental data as given in publication PMC5814953 (Nucleic Acids Research, 2017).
# Ends that are not written are not given here. Peptide text beside a SMILES is read from it. * marks the point of attachment. Biotin = O=C1N[C@H]2[C@H](CS[C@H]2CCCCC(=O)*)N1
# T1: Sim3-His, bacterially purified recombinant Sim3 protein (S. pombe, UniProt Q9USQ4 1-396)
# T1 sequence (looked up): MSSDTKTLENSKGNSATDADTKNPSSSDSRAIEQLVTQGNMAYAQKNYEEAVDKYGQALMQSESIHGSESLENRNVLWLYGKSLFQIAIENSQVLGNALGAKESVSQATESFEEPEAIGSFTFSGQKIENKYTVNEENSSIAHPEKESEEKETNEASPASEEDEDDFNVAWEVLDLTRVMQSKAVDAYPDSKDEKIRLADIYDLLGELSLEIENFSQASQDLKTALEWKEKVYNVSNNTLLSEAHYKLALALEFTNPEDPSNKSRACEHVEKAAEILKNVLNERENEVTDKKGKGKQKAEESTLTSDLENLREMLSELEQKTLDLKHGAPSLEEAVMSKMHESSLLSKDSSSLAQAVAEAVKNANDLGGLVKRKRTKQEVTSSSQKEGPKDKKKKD
# Tests used:
# Ani1 = assay: 2D 1H ROESY NMR, cis-trans isomerization of NTD peptide by Ani1; format: biochemical, Schizosaccharomyces pombe
# Ani2 = assay: 2D 1H ROESY NMR, cis-trans isomerization of NTD peptide by Ani2; format: biochemical, Schizosaccharomyces pombe
# [1] = 2D 1H ROESY NMR of NTD peptide in the absence of isomerase; format: physicochemical; settings: pH 6.5, 25°C
# Summary of the method: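 Synthetic NTD peptide at 2 mM in 20 mM phosphate buffer (90% H2O/10% D2O), pH 6.5, run at 25°C. No isomerase was added; the paired runs contained 0.03 mM bacterially produced Ani1 or Ani2.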
# Sim3-FLAG = assay: Biotinylated peptide pull-down of Sim3-FLAG from yeast cell extract, immunoblot; format: binding, Schizosaccharomyces pombe
# [2] = target: T1, Sim3-His, bacterially purified …; assay: ITC
molecule,measurement,setting,value
SLMAEPGDPIPRPR,cis-trans exchange cross-peaks,"Ani1; presence of 0.03 mM Ani1, 2 mM peptide, 20 mM phosphate (90% H2O + 10% D2O, pH 6.5), 25°C",two prominent and reproducible exchange cross-peaks corresponding to Ile14 and Arg16
same,cross peaks corresponding to P10 or P13,"Ani1; presence of Ani1, 2 mM peptide, pH 6.5, 25°C",No cross peaks were found corresponding to P10 or P13
same,cis-trans exchange cross-peaks,"Ani2; presence of 0.03 mM Ani2, 2 mM peptide, 20 mM phosphate (90% H2O + 10% D2O, pH 6.5), 25°C",two prominent and reproducible exchange cross-peaks corresponding to Ile14 and Arg16
same,cross peaks corresponding to P10 or P13,"Ani2; presence of Ani2, 2 mM peptide, pH 6.5, 25°C",No cross peaks were found corresponding to P10 or P13
same,cis-trans exchange cross-peaks,"[1]; absence of Ani1 or Ani2, 2 mM peptide, 20 mM phosphate",no cross-peaks were observed
same,speed of the cis- and trans-conformational switch,"[1]; absence of Ani1 or Ani2, too slow to be detected under the NMR time scale, 2 mM peptide",< 0.1 s⁻¹
CC[C@H](C)[C@H](NC(=O)[C@@H]1CCCN1C(=O)[C@H](CC(=O)O)NC(=O)CNC(=O)[C@@H]1CCCN1C(=O)[C@H](CCC(=O)O)NC(=O)[C@H](C)NC(=O)[C@H](CCSC)NC(=O)[C@H](CC(C)C)NC(=O)[C@H](CO)NC(=O)[C@H](CCCCN)NC(=O)[C@H](CCCCN)NC(=O)[C@H](C)NC(=O)[C@@H](N)CCSC)C(=O)N1CCC[C@H]1C(=O)N[C@@H](CCCNC(=N)N)C(=O)N1CCC[C@H]1C(=O)N[C@@H](CCCNC(=N)N)C(=O)N[C@@H](CCCCN)C(=O)N[C@@H](CCCCN)C(=O)N[C@@H](CCCNC(=N)N)C(=O)N[C@@H](Cc1ccc(O)cc1)C(=O)N[C@@H](CCCNC(=N)N)C(=O)N1CCC[C@H]1C(=O)NCC(=O)N[C@H](C(=O)N[C@H](C(=O)N[C@@H](C)C(=O)N[C@@H](CC(C)C)C(=O)N[C@@H](CCCNC(=N)N)C(=O)N[C@@H](CCCCNC(=O)CCCC[C@@H]1SC[C@@H]2NC(=O)N[C@@H]21)C(=O)O)[C@@H](C)O)[C@@H](C)O [WT SpCENP-A NTD] (H-MAKKSLMAEPGDPIPRPRKKRYRPGTTALRK(Biotin)-OH; N-terminus and C-terminus assumed),reduction of Sim3-FLAG interaction,"Sim3-FLAG; WT peptide, absence of both ani1 and ani2, vs WT cells (1–0.57)",~43%
same,effect of single null mutation of ani1 or ani2 on Sim3-FLAG binding (in words),"Sim3-FLAG; Δani1 or Δani2 single mutant cell extract, Figure 6B bottom gel",did not grossly affect the binding
"MAKKSLMAEAGDAIARARKK (peptide, UniProt Q9Y812 1-20, looked up, also: biotinylated, position not given here) [SpCENP-A NTD 4PA peptide (quadruple P-to-A mutations of the GRANT prolines), biotinylated]",Kd,[2],4.5 µM
